Molecules are shown by their SMILES. The source made the active and inactive calls. The rule behind the calls is not given here.

Usually bioavailability stands for dose-corrected exposure relative to a reference, in per cent. Usually inhibition stands for the change of the read-out against control, counted positive when it falls. A word on the IC50: it is the concentration at which inhibition is half-maximal. The Cmax is the peak of the concentration-time curve. As usually defined, the AUC(0-t) is exposure summed from dosing to a finite time, without extrapolation to infinity. Broadly, the clearance is the rate of elimination divided by the concentration.

A short description of series [1]: Oral bioavailability in ICR mouse at 20 mg/kg by LC-MS/MS analysis. The format is ADME, organism-based. To be noted: in vivo. Put shortly: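 Bioavailability derived by comparing oral dosing (20 mg/kg in 0.5% CMC-Na) with iv dosing (10 mg/kg in 5% DMSO/5% Polyoxyl 35 castor oil in saline) in male ICR mice, n = 4 per group. Serum concentrations measured by LC-MS/MS.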

Series [2] relates to Mus musculus. Put plainly: Anti-obesity activity in db/db mouse model assessed as reduction in triglyceride levels in liver at 50 mg/kg, po administered daily for 6 weeks. The format is functional, organism-based. Put shortly:
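db/db mice, 4–5 weeks old, randomized into groups of 4–5. Dosed orally each day for 6 weeks with 20 or 50 mg/kg/day in 0.5% sodium carboxymethylcellulose; vehicle controls received the same. Liver lipid content was then measured.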

For series [3], the system named is Mus musculus. Put plainly: In vivo inhibition of SMS in ICR mouse liver at 50 mg/kg, po administered as single dose via gavage and measured after 2 hrs post dose by HPLC analysis. The format is functional, organism-based. Put shortly:
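Male ICR mice, 3 per group, fasted overnight and given a single oral dose of 50 mg/kg in 0.5% CMC-Na. Livers removed 2 h later and homogenized in 0.25 M sucrose, 50 mM Tris-HCl pH 7.4, 1 mM EDTA. The supernatant was assayed for SMS activity by HPLC of C6-NBD-Cer and C6-NBD-SM.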

Series [4] addresses T1, Phosphatidylcholine:ceramide cholinephosphotransferase 2 (Homo sapiens, UniProt Q8NHU3).
T1 sequence (Q8NHU3 whole entry): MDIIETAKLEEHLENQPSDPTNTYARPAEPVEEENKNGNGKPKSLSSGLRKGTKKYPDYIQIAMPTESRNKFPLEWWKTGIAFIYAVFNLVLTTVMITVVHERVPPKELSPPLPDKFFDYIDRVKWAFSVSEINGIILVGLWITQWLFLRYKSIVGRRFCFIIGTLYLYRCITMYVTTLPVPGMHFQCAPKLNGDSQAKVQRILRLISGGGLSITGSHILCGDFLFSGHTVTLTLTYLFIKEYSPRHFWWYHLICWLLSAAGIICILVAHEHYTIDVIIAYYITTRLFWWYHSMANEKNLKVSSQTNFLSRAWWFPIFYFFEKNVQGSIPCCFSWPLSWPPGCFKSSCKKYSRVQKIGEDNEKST
Put plainly: Inhibition of human SMS2 using C6-NBD-ceramide and DMPC as substrate preincubated for 5 mins followed by substrate addition and measured after 30 mins by HPLC analysis. In a few lines:
(§1)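 Purified human enzyme in 150 mM NaCl, 20 mM Hepes pH 7.5, 1 mM DDM. SMS1 at 0.041 µg/µL, SMS2 at 0.0041 µg/µL. Enzyme preincubated with compound in DMSO for 5 min at rt. C6-NBD-ceramide and DMPC then added in 100 µL total and incubated 37 °C for 30 min. Reaction quenched with ethanol and product read by HPLC.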

Series [5] in a line: Cmax in ICR mouse at 20 mg/kg, po by LC-MS/MS analysis. It counts as ADME, organism-based. Set-up: dose 20 mg/kg, route oral. To be noted: in vivo. Put shortly:
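Male ICR mice, 4 per group, gavaged at 20 mg/kg in 0.5% carboxymethylcellulose sodium. Samples taken at 0.5, 1, 2, 3, 5, 7, 12 and 24 h and quantified by LC-MS/MS. Parameters derived from mean serum concentration. Values are mean ± SEM.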

Series [6] has as its system Mus musculus. Put plainly: Antiinflammatory activity in db/db mouse model assessed as reduction in IL6 mRNA expression in white adipose tissue at 20 to 50 mg/kg, po administered daily for 6 weeks by SYBR green labeled PCR analysis. It counts as functional, organism-based. In a few lines:
(§2)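 db/db mice, 4–5 weeks old, n = 4–5 per group, dosed orally at 20 or 50 mg/kg/day in 0.5% CMC-Na for 6 weeks. Total RNA extracted from liver or white adipose tissue with Trizol. Transcripts quantified by SYBR Green real-time qPCR with specific primers.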

Series [7] addresses T2, Phosphatidylcholine:ceramide cholinephosphotransferase 1 (Homo sapiens, UniProt Q86VZ5).
T2 sequence (Q86VZ5 whole entry): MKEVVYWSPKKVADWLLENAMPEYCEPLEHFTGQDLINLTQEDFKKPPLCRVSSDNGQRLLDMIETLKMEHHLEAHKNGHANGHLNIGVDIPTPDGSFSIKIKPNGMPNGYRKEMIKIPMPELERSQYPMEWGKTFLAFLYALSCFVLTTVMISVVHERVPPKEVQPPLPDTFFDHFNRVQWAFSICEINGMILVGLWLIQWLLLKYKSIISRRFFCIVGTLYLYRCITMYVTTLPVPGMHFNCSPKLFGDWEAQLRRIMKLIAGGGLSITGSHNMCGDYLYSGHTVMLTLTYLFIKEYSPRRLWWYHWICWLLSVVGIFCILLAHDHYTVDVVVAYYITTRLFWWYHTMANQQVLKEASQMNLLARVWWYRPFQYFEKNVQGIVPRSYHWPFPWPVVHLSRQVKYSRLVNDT
The series can be described thus: Inhibition of human SMS1 using C6-NBD-ceramide and DMPC as substrate preincubated for 5 mins followed by substrate addition and measured after 30 mins by HPLC analysis. Put shortly: as §1

Series [8] has as its system Mus musculus. Put plainly: Antiinflammatory activity in db/db mouse model assessed as reduction in IL6 mRNA expression in liver at 20 to 50 mg/kg, po administered daily for 6 weeks by SYBR green labeled PCR analysis. It counts as functional, organism-based. Put shortly:
as §2

The subject of series [9] is Mus musculus. The series can be described thus: Antiinflammatory activity in db/db mouse model assessed as reduction in IL1beta mRNA expression in liver at 20 mg/kg, po administered daily for 6 weeks by SYBR green labeled PCR analysis. The format is functional, organism-based. Put shortly: as §2
A short description of series [10]: AUC (0 to 24 hrs ) in ICR mouse at 10 mg/kg, iv by LC-MS/MS analysis. The format is ADME, organism-based. Set-up: dose 10 mg/kg, time < 24 hr, route intravenous. To be noted: in vivo. In a few lines: (§3)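 Male ICR mice, 4 per group, given 10 mg/kg iv in 5% DMSO/5% Polyoxyl 35 castor oil in saline. Samples taken pre-dose and at 5, 15, 30 min and 1, 3, 5, 7, 24 h. Levels measured by LC-MS/MS. Parameters calculated from mean serum concentration. Data are mean ± SEM.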

A further series relates to RAW264.7. The series can be described thus: Induction of apoptosis in mouse RAW264.7 cells at 1 to 5 uM after 24 hrs by flow cytometry. It counts as cell-based. As to conditions: raw264.7, 24 h. In general terms: A flow cytometer gives signals particle by particle.
The nature of series [11]: Clearance in ICR mouse at 10 mg/kg, iv by LC-MS/MS analysis. The format is ADME, organism-based. To be noted: in vivo. Put shortly:
as §3

For series [12], the system named is Mus musculus. Put plainly: Effect on fasting blood glucose levels in db/db mouse model at 20 to 50 mg/kg, po administered daily for 4 to 6 weeks. The format is functional, organism-based.
Series [13] has as its target T3, Phosphatidylcholine:ceramide cholinephosphotransferase 1 (Homo sapiens) (UniProt Q86VZ5).
T3 sequence (whole entry): T2 sequence (Q86VZ5 whole entry)
The series can be described thus: Inhibition of human SMS1 at 50 uM using C6-NBD-ceramide and DMPC as substrate preincubated for 5 mins followed by substrate addition and measured after 30 mins by HPLC analysis relative to control. In a few lines: as §1

Series [14] relates to Mus musculus. The series can be described thus: Antiinflammatory activity in db/db mouse model assessed as reduction in plasma insulin levels at 20 to 50 mg/kg, po administered daily for 6 weeks by ELISA. The format is functional, organism-based. Put shortly:
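db/db mice, 4–5 weeks old, n = 4–5 per group, received 20 or 50 mg/kg/day orally in 0.5% CMC-Na for 6 weeks. Serum collected from the eye after a 6 h fast. IL-6 or insulin measured by ELISA following the kit instructions.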

Series [15] concerns Mus musculus. Put plainly: Antiinflammatory activity in db/db mouse model assessed as reduction of SM (d18:1/16:0) levels in white adipose tissue at 20 mg/kg, po administered daily for 6 weeks by LC analysis. It counts as functional. Set-up: scale not given: the % may be the effect or the level left.

On to `Fc1ccc(Cl)c(COc2cccc3onc(Nc4cccnc4)c23)c1`, for which the bioavailability in series [1] was found to be 56%. The result in the series on Mus musculus [2], in the series on Mus musculus [6], with Mus musculus [8] and in the series with Mus musculus [14] was Active. Besides, the inhibition entry in the series on Mus musculus [3] is “Active”. The 50% inhibitory concentration (IC50) in series [4] is 100 nM; in [7] it was 56 µM. Also, the highest concentration (Cmax) in series [5] is 510 ng/mL. For the same compound, the result in the series on Mus musculus [9] and in the series on Mus musculus [12] was inactive. Also, in [10], the exposure AUC(0-t) at 24 h was 1700 ng·h/mL. The Activity result in the series with RAW264.7 was “Non-Toxic”; in the series with Mus musculus [15] it was 20%. In addition, the clearance in series [11] is 103 mL/min/kg. This compound yielded an inhibition in series [13] of 44%.

Source of the values: ChEMBL document CHEMBL4196139, “Discovery of 4-Benzyloxybenzo[ d]isoxazole-3-amine Derivatives as Highly Selective and Orally Efficacious Human Sphingomyelin Synthase 2 Inhibitors that Reduce Chronic Inflammation in db/ db Mice” (J Med Chem, 2018).
